# Measurements from publication PMC9305987 (Nature cell biology, 2022).
# pIC50: −log10 of the molar value. Where two headings read alike, the source gives them in different places.
# Assays:
# [1] = system: RAW264.7 cells; test: qRT-PCR of LPS-induced genes; format: cell-based, mouse
# In short: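 Alternatively, cells got LPS for 2 h, then OI for 2 h, or LPS plus dimethyl-α-KG (0.5, 1, 2 mM). mRNA was measured by qRT-PCR with β-actin as housekeeping control. Nfkbiz data are means with S.D. of 3 independent experiments.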
# [2] = system: bone marrow-derived macrophages (BMDMs); test: Global 5hmC quantification by LC-MS/MS in BMDMs; format: cell-based, mouse; conditions: 0.5 mM OI or increased concentrations of ITA, 8 hours; for Reduction of global 5hmC: Tet2^+/+ BMDMs; for Effect on global 5hmC: Tet2^−/− BMDMs
# [3] = system: Tet2^+/+ BMDMs; test: 5hmC mapping by hMeDIP-seq in BMDMs; format: cell-based, mouse; conditions: 0.5 mM OI, 8 hours
# [4] = system: HEK293T cells overexpressing TET3; test: Global 5hmC by dot-blot and LC-MS/MS in TET3-overexpressing cells; format: cell-based
# In short: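 For dot-blot, genomic DNA was spotted on nitrocellulose, UV-crosslinked for 20 min, blocked in 5% milk, probed with anti-5hmC overnight at 4°C and HRP secondary, then scanned. Global 5hmC was also measured by LC-MS/MS, mean with S.D. of 3 independent experiments.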
# [5] = system: TET2-overexpressing HEK293T cells; test: Global histone methylation markers by western blot; format: cell-based
# [6] = system: HEK293T cells overexpressing mTET2^CD; test: Global 5hmC by immunofluorescence in TET2-overexpressing cells; format: cell-based; conditions: for Effect on 5hmC: HEK293T overexpressing mTET2^CD
# In short: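 TET2-overexpressing HEK293T cells were treated with OI alone or with rising amounts of dimethyl-α-KG. 5hmC immunofluorescence: Triton X-100 permeabilization, 2 N HCl denaturation for 30 min, Tris pH 8.5 neutralization, BSA block, anti-5hmC overnight at 4°C, fluorescent secondary, DAPI counterstain. Two independent experiments.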
# [7] = system: RAW264.7 mouse macrophages; test: Intracellular ITA accumulation by LC-MS/MS; format: cell-based; conditions: RAW264.7, dose-dependent
# [8] = system: RAW264.7 cells; test: Genomic 5hmC by IF staining in LPS-treated macrophages; format: cell-based, mouse; conditions: LPS 12 hours then 1 mM for 12 hours
# In short: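 RAW264.7 cells (DMEM, 10% FBS) were challenged with LPS for 12 h, then given dimethyl-α-KG (1 mM) for 12 h. Cells were permeabilized with 0.3% Triton X-100 for 15 min, DNA denatured with 2 N HCl for 30 min, and neutralized with 100 mM Tris-HCl pH 8.5. Staining used 3% BSA block, anti-5hmC at 4°C overnight, Alexa Fluor 594 secondary for 1 h, and DAPI, then fluorescence microscopy.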
# [9] = system: Irg1-KO RAW264.7 cells; test: SDH inhibition, succinate and 5hmC in LPS-stimulated Irg1-KO macrophages; format: cell-based, mouse; conditions: 3-NPA 1 mM, LPS-stimulated Irg1-KO RAW264.7
# [10] = system: TET2^CD mutant, i.e. R1896M or S1898F; test: STD NMR binding to TET2^CD mutants; parameters: species or system human
# [11] = molecular target: recombinant human TET2^CD (Homo sapiens, UniProt Q6N021); test: Saturation transfer difference; format: binding
# In short: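 Spectra were run at 25°C, 700 MHz, cryoprobe, carrier on water. A 3-s saturation used a 50-ms EBurp2 pulse (0.75 ppm bandwidth) centred at 0.8 ppm for difference or −40 ppm for reference spectra.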
# [12] = molecular target: T1, mTET2^CD (Mus musculus, UniProt Q4JK59); format: biochemical; conditions: for Inhibition of mTET2^CD activity in presence of excess α-KG: fixed concentration of inhibitor, variable α-KG
# T1 sequence (Q4JK59 1042-1912 limits assumed): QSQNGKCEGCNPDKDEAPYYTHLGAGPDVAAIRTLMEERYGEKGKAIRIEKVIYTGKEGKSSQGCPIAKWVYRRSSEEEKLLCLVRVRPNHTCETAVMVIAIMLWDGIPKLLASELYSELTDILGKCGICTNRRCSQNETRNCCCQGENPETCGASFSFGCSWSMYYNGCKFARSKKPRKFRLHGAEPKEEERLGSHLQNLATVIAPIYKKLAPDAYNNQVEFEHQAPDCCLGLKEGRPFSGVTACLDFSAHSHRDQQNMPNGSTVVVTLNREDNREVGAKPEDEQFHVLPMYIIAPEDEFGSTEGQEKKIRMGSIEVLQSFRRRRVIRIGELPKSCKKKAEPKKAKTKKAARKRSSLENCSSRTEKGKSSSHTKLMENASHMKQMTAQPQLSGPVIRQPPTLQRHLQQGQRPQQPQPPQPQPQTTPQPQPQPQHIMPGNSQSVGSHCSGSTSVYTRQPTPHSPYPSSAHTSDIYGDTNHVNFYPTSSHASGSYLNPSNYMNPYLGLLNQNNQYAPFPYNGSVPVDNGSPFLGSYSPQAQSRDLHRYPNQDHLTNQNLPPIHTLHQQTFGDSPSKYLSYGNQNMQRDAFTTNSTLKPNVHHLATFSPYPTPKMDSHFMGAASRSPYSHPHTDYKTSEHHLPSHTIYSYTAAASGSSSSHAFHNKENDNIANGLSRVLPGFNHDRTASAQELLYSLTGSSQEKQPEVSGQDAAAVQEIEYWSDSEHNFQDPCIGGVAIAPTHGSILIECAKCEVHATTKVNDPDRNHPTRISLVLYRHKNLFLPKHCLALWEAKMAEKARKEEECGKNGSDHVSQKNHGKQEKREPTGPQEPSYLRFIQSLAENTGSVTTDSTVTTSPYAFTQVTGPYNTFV
# [13] = system: LPS-induced sepsis; test: Mouse model of LPS-induced sepsis; format: in vivo; conditions: Tet2^−/− mice
# [14] = system: peritoneal leukocytes; test: Genomic 5hmC and 5mC in peritoneal leukocytes after i.p. ITA, LC-MS/MS; format: in vivo, mouse; conditions: 50 mg/kg ITA i.p. prior to LPS 25 mg/kg
compound,measurement,setting,value
"C=C(CC(=O)OCCCCCCCC)C(=O)O [OI, octyl-ITA]",Nfkbiz mRNA expression,[1]; LPS-stimulated Tet2-KO cells,failed to affect
same,"LPS-induced mRNA expression of Nfkbiz, Il-6, Cxcl9/10/11","[1]; Tet2-WT, LPS 2 hours then OI 2 hours",hindered
same,Reduction of global 5hmC,[2],≤ 95%
same,Effect on global 5hmC,[2],little effect
same,5hmC by hMeDIP-seq,[3],decreased 5hmC at both promoters and intragenic regions
same,Effect on global 5hmC,[4],decreased global 5hmC
same,Effect on global histone methylation,[5],no detectable effect
same,Effect on 5hmC,[6],dose-dependently reduced 5hmC
same,Time to intracellular accumulation of ITA,[7],< 30 s
COC(=O)CCC(=O)C(=O)OC [dimethyl-α-KG],Effect on 5hmC in LPS-treated cells,[8],restored 5hmC
same,Nfkbiz mRNA,[1]; LPS-stimulated Tet2-WT but not Tet2-KO cells,further increase
same,Effect on OI-induced 5hmC reduction,"[6]; increasing amount, together with OI",reversed
"O=C(O)CC[N+](=O)[O-] [3-NPA, 3-nitropropionic acid]",Effect on global 5hmC,[9],little effect
same,Intracellular accumulation of succinate,[9],≤ 1.5 mM
α-ketoglutarate [α-KG],Binding to TET2^CD R1896M mutant (STD NMR),"[10]; R1896M mutation, not S1898F",weakens the binding
CCCCCCCCOC(=O)[C@@H](O)CCC(=O)O [Octyl-L-2HG],Effect on 5hmC,[6],dose-dependently reduced 5hmC
NC(=O)CC[C@H](N)C(=O)O [glutamine],Binding to recombinant human TET2^CD (STD NMR),[11],not
O=C(O)CC[C@H](O)C(=O)O [L-2-HG],Inhibition of mTET2^CD activity in presence of excess α-KG,[12],overcome dose-dependently by excess α-KG
"C=C(CC(=O)O)C(=O)O [ITA, itaconic acid]",Anti-inflammatory and protective effects,[13],not observed
same,Binding to recombinant human TET2^CD (STD NMR),[11],bound directly
same,ITA-TET2^CD binding in presence of α-KG (STD NMR),[11]; competition with α-KG,blocked by α-KG
same,Suppression of LPS-induced chemokine and cytokine genes upon Tet2 deletion,"[1]; unmodified ITA 3 mM, Tet2-WT vs Tet2-KO",completely abolished by Tet2 deletion
same,pIC50,[12],3.77
same,Inhibition of mTET2^CD activity in presence of excess α-KG,[12],overcome dose-dependently by excess α-KG
same,Reduction of global 5hmC,[2],≤ 95%
same,Effect on global 5hmC,[2],little effect
same,Effect on global 5hmC,[4],decreased global 5hmC
same,Binding to TET2^CD mutants R1896M or S1898F (STD NMR),[10],abolish the binding
same,5mC in peritoneal leukocytes,[14],unaffected
same,Reduction of 5hmC in peritoneal leukocytes,[14]; 2 hours post LPS,≤ 36%
same,Time to intracellular accumulation of ITA,[7],< 30 s
O=C(O)/C=C/C(=O)O [fumarate],pIC50,"[12]; read-out: IC50 toward mTET2^CD catalytic activity, 0.1 mM α-KG, 37°C 30 min",< 2.30
